ChEMBL document CHEMBL1649429, “Novel plasmid-encoded ceftazidime-hydrolyzing CTX-M-53 extended-spectrum beta-lactamase from Salmonella enterica serotypes Westhampton and Senftenberg” (Antimicrob Agents Chemother, 2009)

Experiments:
[1] = substrate: CC(=O)OCC1=C(C(=O)O)N2C(=O)[C@@H](NC(=O)Cc3cccs3)[C@H]2SC1; test: (§1) Activity of Salmonella enterica serotype Westhampton beta-lactamase CTX-M-53; settings: Salmonella enterica subsp. enterica serovar Westhampton
Outline: (§2)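 CTX-M-53 was purified from E. coli DH5 carrying recombinant pCTX-M-53, grown in brain heart infusion with cefotaxime 2 µg/ml for 18 h at 37°C. Cells were sonicated in 20 mM MES-NaOH pH 6.0, and nucleic acids removed with spermine. The enzyme was purified by SP Sepharose ion exchange and Superose 12 gel filtration. Km and kcat were measured by computerized microacidimetry, three determinations each.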

[2] = substrate: CC(C)(O/N=C(\C(=O)N[C@@H]1C(=O)N2C(C(=O)[O-])=C(C[n+]3ccccc3)CS[C@H]12)c1csc(N)n1)C(=O)O; test: as §1; settings: Salmonella enterica subsp. enterica serovar Westhampton; outline: as §2
[3] = substrate: CC1(C)S[C@@H]2[C@H](NC(=O)Cc3ccccc3)C(=O)N2[C@H]1C(=O)O; test: as §1; settings: Salmonella enterica subsp. enterica serovar Westhampton; outline: as §2
[4] = substrate: CC1(C)S[C@@H]2[C@H](NC(=O)[C@H](C(=O)O)c3ccsc3)C(=O)N2[C@H]1C(=O)O; test: as §1; settings: Salmonella enterica subsp. enterica serovar Westhampton; outline: as §2
[5] = substrate: CC1(C)S[C@@H]2[C@H](NC(=O)[C@H](N)c3ccc(O)cc3)C(=O)N2[C@H]1C(=O)O; test: as §1; settings: Salmonella enterica subsp. enterica serovar Westhampton; outline: as §2
[6] = substrate: CCN1CCN(C(=O)N[C@@H](C(=O)N[C@@H]2C(=O)N3[C@@H]2SC(C)(C)[C@@H]3C(=O)O)c2ccccc2)C(=O)C1=O; test: as §1; settings: Salmonella enterica subsp. enterica serovar Westhampton; outline: as §2
[7] = substrate: CO/N=C(\C(=O)N[C@@H]1C(=O)N2C(C(=O)O)=C(COC(C)=O)CS[C@H]12)c1csc(N)n1; test: as §1; settings: Salmonella enterica subsp. enterica serovar Westhampton; outline: as §2
[8] = substrate: CO/N=C(\C(=O)N[C@@H]1C(=O)N2C(C(=O)O)=C(COC(N)=O)CS[C@H]12)c1ccco1; test: as §1; settings: Salmonella enterica subsp. enterica serovar Westhampton; outline: as §2
[9] = substrate: CO/N=C(\C(=O)N[C@@H]1C(=O)N2C(C(=O)[O-])=C(C[n+]3cccc4c3CCC4)CS[C@H]12)c1csc(N)n1; test: as §1; settings: Salmonella enterica subsp. enterica serovar Westhampton; outline: as §2
[10] = substrate: C[C@H]1[C@H](NC(=O)/C(=N\OC(C)(C)C(=O)O)c2csc(N)n2)C(=O)N1S(=O)(=O)O; test: as §1; settings: Salmonella enterica subsp. enterica serovar Westhampton; outline: as §2
[11] = substrate: CC(=O)OCC1=C(C(=O)O)N2C(=O)[C@@H](NC(=O)Cc3cccs3)[C@H]2SC1; test: (§3) Ratio of Kcat/Km for Salmonella enterica serotype Westhampton beta-lactamase CTX-M-53; settings: Salmonella enterica subsp. enterica serovar Westhampton; outline: as §2
[12] = substrate: CC(C)(O/N=C(\C(=O)N[C@@H]1C(=O)N2C(C(=O)[O-])=C(C[n+]3ccccc3)CS[C@H]12)c1csc(N)n1)C(=O)O; test: as §3; settings: Salmonella enterica subsp. enterica serovar Westhampton; outline: as §2
[13] = substrate: CC1(C)S[C@@H]2[C@H](NC(=O)Cc3ccccc3)C(=O)N2[C@H]1C(=O)O; test: as §3; settings: Salmonella enterica subsp. enterica serovar Westhampton; outline: as §2
[14] = substrate: CC1(C)S[C@@H]2[C@H](NC(=O)[C@H](C(=O)O)c3ccsc3)C(=O)N2[C@H]1C(=O)O; test: as §3; settings: Salmonella enterica subsp. enterica serovar Westhampton; outline: as §2
[15] = substrate: CC1(C)S[C@@H]2[C@H](NC(=O)[C@H](N)c3ccc(O)cc3)C(=O)N2[C@H]1C(=O)O; test: as §3; settings: Salmonella enterica subsp. enterica serovar Westhampton; outline: as §2
[16] = substrate: CCN1CCN(C(=O)N[C@@H](C(=O)N[C@@H]2C(=O)N3[C@@H]2SC(C)(C)[C@@H]3C(=O)O)c2ccccc2)C(=O)C1=O; test: as §3; settings: Salmonella enterica subsp. enterica serovar Westhampton; outline: as §2
[17] = substrate: CO/N=C(\C(=O)N[C@@H]1C(=O)N2C(C(=O)O)=C(COC(C)=O)CS[C@H]12)c1csc(N)n1; test: as §3; settings: Salmonella enterica subsp. enterica serovar Westhampton; outline: as §2
[18] = substrate: CO/N=C(\C(=O)N[C@@H]1C(=O)N2C(C(=O)O)=C(COC(N)=O)CS[C@H]12)c1ccco1; test: as §3; settings: Salmonella enterica subsp. enterica serovar Westhampton; outline: as §2
[19] = substrate: CO/N=C(\C(=O)N[C@@H]1C(=O)N2C(C(=O)[O-])=C(C[n+]3cccc4c3CCC4)CS[C@H]12)c1csc(N)n1; test: as §3; settings: Salmonella enterica subsp. enterica serovar Westhampton; outline: as §2
[20] = substrate: C[C@H]1[C@H](NC(=O)/C(=N\OC(C)(C)C(=O)O)c2csc(N)n2)C(=O)N1S(=O)(=O)O; test: as §3; settings: Salmonella enterica subsp. enterica serovar Westhampton; outline: as §2
[21] = substrate: C[C@H]1[C@H](NC(=O)/C(=N\OC(C)(C)C(=O)O)c2csc(N)n2)C(=O)N1S(=O)(=O)O; settings: Escherichia coli
[22] = substrate: CC(C)(O/N=C(\C(=O)N[C@@H]1C(=O)N2C(C(=O)[O-])=C(C[n+]3ccccc3)CS[C@H]12)c1csc(N)n1)C(=O)O; settings: Escherichia coli
[23] = substrate: C[C@H]1[C@H](NC(=O)/C(=N\OC(C)(C)C(=O)O)c2csc(N)n2)C(=O)N1S(=O)(=O)O; settings: Escherichia coli; remark: listed apart in the source
[24] = substrate: CC(C)(O/N=C(\C(=O)N[C@@H]1C(=O)N2C(C(=O)[O-])=C(C[n+]3ccccc3)CS[C@H]12)c1csc(N)n1)C(=O)O; settings: Escherichia coli; remark: listed apart in the source

B1: Extended-spectrum beta-lactamase CTX-M-53 (Salmonella enterica subsp. enterica serovar Westhampton), Q2XPY6 (protein)
chain: MVKKSLRQFTLMATATVTLLLGSVPLYAQTVDVQQKLAELEQQSGGRLGVALINTADNSQILYRADERFAMCSTSKVMAVAAVLKKSESEPNLLNQRVEIKKSDLVNYNPIAEKHVNGTMSLAELSAAALQYSDNVAMNKLIAHVGGPASVTAFARQLGDETFRLDRTEPTLNTAIPGDPRDTTSPRAMAQTLRNLTLGKALGDSQRAQLVTWMKGNTTGAASIQAGLPASWVVGDKTGSGGYGTTNDIAVIWPKDRAPLILVIYFTQPQPKAESRRDVLASAAKIVTDGL
- Km [1]: 122 µM
- kcat [1]: 2000 s⁻¹
- Km [2]: 174 µM
- kcat [2]: 14 s⁻¹
- Km [3]: 10 µM
- kcat [3]: 135 s⁻¹
- Km [4]: 18 µM
- kcat [4]: 10 s⁻¹
- Km [5]: 40 µM
- kcat [5]: 85 s⁻¹
- Km [6]: 12 µM
- kcat [6]: 90 s⁻¹
- Km [7]: 180 µM
- kcat [7]: 585 s⁻¹
- Km [8]: 80 µM
- kcat [8]: 292 s⁻¹
- Km [9]: 125 µM
- kcat [9]: 710 s⁻¹
- Km [10]: 14 µM
- kcat [10]: 4 s⁻¹
- kcat/Km [11]: 1.64e+07 M⁻¹ s⁻¹
- kcat/Km [12]: 100000 M⁻¹ s⁻¹
- kcat/Km [13]: 1.35e+07 M⁻¹ s⁻¹
- kcat/Km [14]: 500000 M⁻¹ s⁻¹
- kcat/Km [15]: 2.1e+06 M⁻¹ s⁻¹
- kcat/Km [16]: 7.5e+06 M⁻¹ s⁻¹
- kcat/Km [17]: 3.2e+06 M⁻¹ s⁻¹
- kcat/Km [18]: 3.6e+06 M⁻¹ s⁻¹
- kcat/Km [19]: 5.7e+06 M⁻¹ s⁻¹
- kcat/Km [20]: 300000 M⁻¹ s⁻¹

B2: Beta-lactamase CTX-M-16 (Escherichia coli), Q939N4 (protein)
chain: MVTKRVQRMMFAAAACIPLLLGSAPLYAQTSAVQQKLAALEKSSGGRLGVALIDTADNTQVLYRGDERFPMCSTSKVMAAAAVLKQSETQKQLLNQPVEIKPADLVNYNPIAEKHVNGTMTLAELSAAALQYSDNTAMNKLIAQLGGPGGVTAFARAIGDETFRLDRTEPTLNTAIPGDPRDTTTPRAMAQTLRQLTLGHALGETQRAQLVTWLKGNTTGAASIRAGLPTSWTAGDKTGSGGYGTTNDIAVIWPQGRAPLVLVTYFTQPQQNAESRRDVLASAARIIAEGL
- Km [21]: 17 µM
- kcat/Km [22]: 0.04 s⁻¹

B3: Beta-lactamase CTX-M-27 (Escherichia coli), Q840M4 (protein)
chain: MVTKRVQRMMFAAAACIPLLLGSAPLYAQTSAVQQKLAALEKSSGGRLGVALIDTADNTQVLYRGDERFPMCSTSKVMAAAAVLKQSETQKQLLNQPVEIKPADLVNYNPIAEKHVNGTMTLAELSAAALQYSDNTAMNKLIAQLGGPGGVTAFARAIGDETFRLDRTEPTLNTAIPGDPRDTTTPRAMAQTLRQLTLGHALGETQRAQLVTWLKGNTTGAASIRAGLPTSWTVGDKTGSGGYGTTNDIAVIWPQGRAPLVLVTYFTQPQQNAESRRDVLASAARIIAEGL
- Km [23]: 17 µM
- kcat/Km [24]: 0.01 s⁻¹
